Measured values from ChEMBL document CHEMBL3351820, “Development of novel membrane active lipidated peptidomimetics active against drug resistant clinical isolates” (Bioorg Med Chem, 2014).
Converted amounts (≈) assume the structure as drawn. The source made the active and inactive calls. No cut-off for these calls is given here. Where a SMILES comes first, the peptide text is derived from it. [ ]: non-standard residue; d: D form. The star is where a group is joined. Stearoyl = CCCCCCCCCCCCCCCCCC(=O)*; Palmitoyl = CCCCCCCCCCCCCCCC(=O)*; 3Abz = Nc1cccc(C(=O)O)c1; Orn = NCCC[CH](N)C(=O)O

Tests used:
Aspergillus fumigatus [1] = test: Antifungal activity against fluconazole-resistant Aspergillus fumigatus IGMC/LM1/0336 after 24 hrs by M27-A method; type: functional; conditions: IGMC/LM1/0336, 24 h
Outline: (§1)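 Fungi at 2.5×10^3 cfu/mL in RPMI 1640 (L-glutamine, no glucose or NaHCO3, pH 7.0 with 0.165 M MOPS). Mixed 1:1 with serial 2-fold dilutions in water, incubated at 37 °C with shaking, 24 h for A. fumigatus and 48–72 h for C. albicans. Growth read by absorbance at 600 nm. MIC taken as the lowest concentration with no growth.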

Aspergillus niger = test: Antifungal activity against Aspergillus niger ATCC 64028 after 24 hrs by M27-A method; type: functional; conditions: ATCC 64028, 24 h
Outline: (§2)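 Fungi at 2.5×10^3 cfu/mL in RPMI 1640 (L-glutamine, no glucose or NaHCO3, buffered pH 7.0 with 0.165 M MOPS), mixed 1:1 with serial 2-fold aqueous dilutions. Incubated at 37 °C with shaking, 24 h for Aspergillus, 48-72 h for Candida and Cryptococcus; A600 read. MIC taken as lowest concentration with no growth.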

Escherichia coli [2] = test: Antibacterial activity against Escherichia coli MTCC 0723 after 18 hrs by micro dilution broth assay; type: functional; conditions: MTCC 0723, 18 h
Outline: (§3)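 Broth microdilution (modified CLSI): mid-log inoculum at 10^5 CFU/mL in Mueller-Hinton broth; serial 2-fold dilutions of sample in 0.001% acetic acid with 0.2% BSA added. Incubated overnight at 37 °C with agitation; A600 read at 18 h. Drug-free culture and uninoculated broth as controls; triplicate.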

Escherichia coli [3] = test: Antibacterial activity against imipenem-resistant Escherichia coli PGI/ DML02292 clinical isolate after 18 hrs by micro dilution broth assay; type: functional; conditions: PGI/ DML02292, 18 h
Pseudomonas aeruginosa = test: Antibacterial activity against Pseudomonas aeruginosa MTCC 2295 after 18 hrs by micro dilution broth assay; type: functional; conditions: MTCC 2295, 18 h; outline: as §3
Staphylococcus aureus [4] = test: Antibacterial activity against Staphylococcus aureus MTCC 3160 after 18 hrs by micro dilution broth assay; type: functional; conditions: MTCC 3160, 18 h; outline: as §3
Staphylococcus aureus [5] = test: Antibacterial activity against methicillin-resistant Staphylococcus aureus PGI/ DML03149 clinical isolate after 18 hrs by micro dilution broth assay; type: functional; conditions: PGI/ DML03149, 18 h
Bacillus subtilis = test: Antibacterial activity against Bacillus subtilis MTCC 2763 after 18 hrs by micro dilution broth assay; type: functional; conditions: MTCC 2763, 18 h; outline: as §3
[6] = Hemolytic activity in human RBCs; type: ADME, cell-based, Erythrocyte; conditions: red blood cells (RBCs)
Outline: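 Washed fresh human erythrocytes, 4% (v/v) in PBS (35 mM phosphate, 150 mM NaCl, pH 7.2), mixed 1:1 with 2-fold dilutions in PBS. Incubated 1 h at 37 °C without agitation, then centrifuged at 1000 g for 5 min. Supernatant hemoglobin read at 440 nm; % hemolysis = 100(A−A0)/(At−A0).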

[7] = Therapeutic index, ratio of HC50 for human RBCs to MIC for Escherichia coli MTCC 0723; conditions: red blood cells (RBCs), read-out: TI
[8] = Therapeutic index, ratio of HC50 for human RBCs to MIC for Staphylococcus aureus MTCC 3160; conditions: red blood cells (RBCs), read-out: TI
Candida albicans [9] = test: Antifungal activity against Candida albicans ATCC 24433 after 48 to 72 hrs by M27-A method; type: functional; outline: as §2
Candida albicans [10] = test: Antifungal activity against fluconazole-resistant Candida albicans PGI/ DML0109 clinical isolate after 48 to 72 hrs by M27-A method; type: functional; outline: as §1
Cryptococcus neoformans = test: Antifungal activity against Cryptococcus neoformans ATCC 2344 after 48 to 72 hrs by M27-A method; type: functional; outline: as §2
Aspergillus fumigatus [11] = test: Antifungal activity against Aspergillus fumigatus ATCC 42203 after 24 hrs by M27-A method; type: functional; conditions: ATCC 42203, 24 h; outline: as §2
[12] = Membrane permeabilization activity assessed as release of calcein from PE/PG liposomes at 4 ug/ml after 5 mins by spectrofluorimetry; type: ADME
Outline: (§4)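 Calcein-loaded LUVs, PE/PG (bacterial mimic) or PC/PE/PI/ergosterol (fungal mimic), exposed to 1-20 μg/mL for 5 min before fluorescence reading. Triton X-100 in Tris-HCl/NaCl/EDTA buffer sets 100% leakage; % leakage = 100(F−F0)/(Ft−F0). Run in triplicate, two independent experiments, mean ± SD.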

[13] = Membrane permeabilization activity assessed as release of calcein from PC/PE/PI/ergosterol liposomes at 20 ug/ml after 5 mins by spectrofluorimetry; type: ADME; outline: as §4
[14] = Membrane permeabilization activity assessed as release of calcein from PE/PG liposomes at 20 ug/ml after 5 mins by spectrofluorimetry; type: ADME; outline: as §4
[15] = Membrane permeabilization activity assessed as release of calcein from PC/PE/PI/ergosterol liposomes at 4 ug/ml after 5 mins by spectrofluorimetry; type: ADME; outline: as §4
Aspergillus fumigatus [16] = test: Membrane disruption effect in Aspergillus fumigatus ATCC 42203 assessed as surface blebs and aggregation at 4 times MIC by scanning electron microscopy; type: functional, organism-based

Row | Compound | MIC (Aspergillus fumigatus [1]) [µg/mL] | MIC (Aspergillus niger) [µg/mL] | MIC (Escherichia coli [2]) [µg/mL] | MIC (Escherichia coli [3]) [µg/mL] | MIC (Pseudomonas aeruginosa) [µg/mL] | MIC (Staphylococcus aureus [4]) [µg/mL] | MIC (Staphylococcus aureus [5]) [µg/mL] | MIC (Bacillus subtilis) [µg/mL] | HC50 [6] [µg/mL] | selectivity ratio [7] | selectivity ratio [8] | MIC (Candida albicans [9]) [µg/mL] | MIC (Candida albicans [10]) [µg/mL] | MIC (Cryptococcus neoformans) [µg/mL] | MIC (Aspergillus fumigatus [11]) [µg/mL] | Activity [12] [%] | Activity [13] [%] | Activity [14] [%] | Activity [15] [%] | Activity (Aspergillus fumigatus [16])
1 | CCCCCCCCCCCCCCCC(=O)Nc1cccc(C(=O)NC(CCCN)C(=O)NC(CCCN)C(=O)NC(CCCN)C(=O)NC(CCCN)C(N)=O)c1 (stereo not given) ({Palmitoyl-3Abz}-[Orn][Orn][Orn][Orn]-NH2; configuration not given here) | 3.5 (≈ 4.21 µM) | 3.1 (≈ 3.73 µM) | 2 (≈ 2.41 µM) | 3.5 (≈ 4.21 µM) | 3.1 (≈ 3.73 µM) | 3 (≈ 3.61 µM) | 5 (≈ 6.02 µM) | 20 (≈ 24.1 µM) | 350 | 175 | 117 | 2 (≈ 2.41 µM) | 3.5 (≈ 4.21 µM) | 5 (≈ 6.02 µM) | 1.5 (≈ 1.8 µM) |  |  |  |  | 
2 | CCCCCCCCCCCCCCCCCC(=O)Nc1cccc(C(=O)NC(CCCN)C(=O)NC(CCCN)C(=O)NC(CCCN)C(=O)NC(CCCN)C(N)=O)c1 (stereo not given) ({Stearoyl-3Abz}-[Orn][Orn][Orn][Orn]-NH2; configuration not given here) | 2 (≈ 2.33 µM) | 1.5 (≈ 1.75 µM) | 3.5 (≈ 4.07 µM) | 5 (≈ 5.82 µM) | 6.25 (≈ 7.27 µM) | 10 (≈ 11.6 µM) | 10.5 (≈ 12.2 µM) | 12.5 (≈ 14.5 µM) | 200 | 57.1 | 20 | 1.5 (≈ 1.75 µM) | 2 (≈ 2.33 µM) | 5.5 (≈ 6.4 µM) | 1.5 (≈ 1.75 µM) | 44 | 89 | 84 | 57 | Active
